Results published in PubChem BioAssay.
Results filed as inconclusive are left out.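 The calls were made as follows, unless noted: active = RAM network inhibition above 8.4% in each of two replicates, 3 SD over the compound average; inconclusive = above 8.4% inhibition in only one replicate; inactive = 8.4% inhibition or less in each replicate.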

How the values were obtained:
[1] = S. cerevisiae growth inhibition in permissive medium (OD615), pilot counter-assay for S. cerevisiae lifespan shortening project, permissive growth control (AID 705;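 active = growth inhibition above 25% in both replicates, a cutoff set 3 SD above the mean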); settings: OD615, 24 h, at 10 µM, active compounds read high
How it was run: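 System: S. cerevisiae with engineered DeaD lifespan system. Medium: SC raffinose/galactose permissive medium. Doses: single compound dose of 10 µM, 0.25% DMSO final. Schedule: 24 h exposure, 30 °C. Measured by: OD615 turbidity read. Read-out: growth inhibition.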

[2] = S. cerevisiae growth inhibition in restrictive medium, OD615, pilot screen, restrictive growth control, yeast lifespan reduction project (AID 706;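 active = growth inhibition above a set limit, 3 SD over mean compound inhibition, in both replicates, cut at about 43% in these data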;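 also: modified DeaD lifespan yeast strain shifted to restrictive glucose medium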); settings: OD615, 48 h, at 10 µM, active compounds read high
How it was run: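 Assay system – genetically modified Saccharomyces cerevisiae, DeaD replicative lifespan assay strain · Medium – CSMM-D glucose medium · Doses – 10 µM compound, 0.25% DMSO · Times – 4 h pre-incubation, 48 h exposure at 30 °C · Signal – optical density at 615 nm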

[3] = doxorubicin toxicity protection in MRP-1 cells – H69AR cells, CellTiter-Glo, duplicate, MRP-1 activator project, pilot screen (AID 807;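 active = viability increase at or above a cutoff of the median across tested compounds plus 3 SD, cut at about 8.5% in these data, passing the limit was not always enough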;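 also: compound pretreatment 18-22 h then 72 h combined with doxorubicin; 0% = doxorubicin alone and 100% = vehicle without doxorubicin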); settings: H69AR viability with doxorubicin, CellTiter-Glo luminescence; at 10 µM; active compounds read high
[4] = viability of HCT116 without oncogenic beta-catenin – human colon tumor cells, pilot screen (AID 823;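 active = cell viability at or below a set limit in both duplicate runs, the limit being the all-compound median minus 4 SD, cut at about 23% in these data, passing the limit was not always enough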;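 also: 0% = wells killed by 20 µM Hyamine and 100% = untreated DMSO cell wells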); settings: HCT116 beta-catenin knockout viability, CellTiter-Glo, 60 h; at 10 µM; active compounds read low
[5] = viability of PTEN-null HCT116 cells – cell-based, HCT116 clonal line, CellTiter-Glo, pilot screen (AID 824;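 active = viability at or below 27.92% in each of two runs, the all-compound median minus 4 SD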;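 also: 0% = 20 µM Hyamine control and 100% = vehicle cell control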); settings: HCT116 PTEN-deleted viability, 60 h, at 10 µM, active compounds read low
[6] = RAM pathway blockade in budding yeast – dse1pr::URA3 reporter, 5-FOA selection, pilot screen (AID 869;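 active = inhibition over a set limit, the all-compound mean plus 3 SD, in both replicate runs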;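 also: 0% = DMSO wells with no growth and 100% = 10 µM 1-NA-PP1 with full growth; RAM network block rescues cells from 5-FOA so hits raise OD615 growth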); settings: S. cerevisiae dse1pr::URA3 5-FOA growth, OD615, 2 d; at 10 µM; active compounds read high; strain carries analog-sensitive mutant Cbk1 kinase
[7] = RAM signaling pathway blockade in yeast – S. cerevisiae, Pdr1DBD-CYC8 efflux-inhibited sensitized strain, primary screen (AID 1298);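 also: 0% = DMSO untreated cells without growth and 100% = 10 µM 1-NA-PP1 full growth; higher means more yeast growth rescued from 5-FOA killing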; settings: S. cerevisiae cbk1-as DSE1-URA3 strain, 5-FOA growth OD615, 2 d; at 50 µM; active compounds read high

CN1CCN(C(=O)c2cn(C)c3ccc(S(=O)(=O)N(C)C4CCCCC4)cc3c2=O)CC1
inactive: growth inhibition [1] -7.8% | growth inhibition [2] -13.2% | viability increase [3] -2.39% | viability [4] 102% | viability [5] 101% | inhibition [6] 0% | RAM network inhibition [7] -0.26%

COc1ccc(C2C(C(N)=O)=C(C)Nc3nc(-c4ccccc4Cl)nn32)c(OC)c1 (stereo unspecified)
inactive: growth inhibition [1] -17.8% | growth inhibition [2] -11.2% | viability increase [3] -0.07% | viability [4] 93.9% | viability [5] 94.7% | inhibition [6] 1.21% | RAM network inhibition [7] -1.06%

CCC(O)CNc1nc(SC)nc2sc3c(c12)CCN(C)C3 (stereo unspecified)
inactive: growth inhibition [1] -7.7% | growth inhibition [2] -14.2% | viability increase [3] -3.74% | viability [4] 99.2% | viability [5] 91.2% | inhibition [6] 2.08% | RAM network inhibition [7] 0.46%

c1ccc(OCc2nnc3sc(C4COc5ccccc5O4)nn23)cc1 (stereo unspecified)
inactive: growth inhibition [1] 4.23% | growth inhibition [2] 5.81% | viability increase [3] -1.91% | viability [4] 99.4% | viability [5] 90% | inhibition [6] 2.56% | RAM network inhibition [7] 5.98%

CCCOC(=O)C1=C(C)NC2=C(C(=O)CC(C)(C)C2)C1c1ccc(N(C)C)cc1 (stereo unspecified)
inactive: growth inhibition [1] -2.65% | growth inhibition [2] 0.07% | viability increase [3] -2.59% | viability [4] 90.8% | viability [5] 80.9% | inhibition [6] -0.505% | RAM network inhibition [7] 6.21%

CC(=O)c1ccc(NC(=O)CSc2nnc(Cn3c(=O)sc4ccccc43)n2C)cc1
inactive: growth inhibition [1] -0.18% | growth inhibition [2] 14.4% | viability increase [3] -1.49% | viability [4] 100% | viability [5] 101% | inhibition [6] 0.83% | RAM network inhibition [7] 3.42%

COc1ccc(N2C(=O)c3ccccc3NC23CCCCC3)cc1
inactive: growth inhibition [1] -13.4% | growth inhibition [2] -9.03% | viability increase [3] -1.34% | viability [4] 94.8% | viability [5] 91.5% | inhibition [6] 0.47% | RAM network inhibition [7] 1.91%

Cc1cc(C)nc(NS(=O)(=O)c2ccc(NC(=O)c3ccc4c(c3)OCO4)cc2)n1
inactive: growth inhibition [1] -6.52% | growth inhibition [2] -0.9% | viability increase [3] 5.22% | viability [4] 100% | viability [5] 95.9% | inhibition [6] 1.28% | RAM network inhibition [7] -0.21%

Cc1cccc(CC(=O)Nc2cc(=O)n(C)c(=O)n2C)c1
inactive: growth inhibition [1] -3.74% | growth inhibition [2] -4.44% | viability increase [3] -1.1% | viability [4] 100% | viability [5] 97.4% | inhibition [6] 1.84% | RAM network inhibition [7] 0.48%

Cc1ccc(-c2nn3c(C)nnc3s2)cc1NC(=O)C(C)C
inactive: growth inhibition [1] -1.65% | growth inhibition [2] 13.7% | viability increase [3] -2.89% | viability [4] 110% | viability [5] 105% | inhibition [6] 0.965% | RAM network inhibition [7] -0.58%

O=C(c1ccccc1F)N1CCN=C1SCc1cccnc1
inactive: growth inhibition [1] -22.1% | growth inhibition [2] 1.65% | viability increase [3] -1.2% | viability [4] 96.8% | viability [5] 99.8% | inhibition [6] 0.695% | RAM network inhibition [7] 4.47%

CCOc1ccccc1C1CC(c2ccccc2)Nc2nc(N)nn21 (stereo unspecified)
inactive: growth inhibition [1] -1.36% | growth inhibition [2] 8.93% | viability increase [3] -1.31% | viability [4] 97.2% | viability [5] 88.2% | inhibition [6] 2.27% | RAM network inhibition [7] 2.72%

CCN(CC)C(=O)CN(Cc1ccccc1)S(=O)(=O)c1ccc(F)cc1
inactive: growth inhibition [1] -8.49% | growth inhibition [2] -11.4% | viability increase [3] -0.99% | viability [4] 93.8% | viability [5] 97.5% | inhibition [6] 1.32% | RAM network inhibition [7] 2.88%

COc1ccc(OC)c2sc(NC(=O)CCS(=O)(=O)c3ccccc3)nc12
inactive: growth inhibition [1] -8.91% | growth inhibition [2] -10.2% | viability increase [3] -8.72% | viability [4] 36.1% | viability [5] 44.3% | inhibition [6] 4.41% | RAM network inhibition [7] 11%

O=C(NCS(=O)(=O)c1ccccc1)c1ccccc1
inactive: growth inhibition [1] -15.4% | growth inhibition [2] -4.22% | viability increase [3] -0.04% | viability [4] 101% | viability [5] 101% | inhibition [6] 0.675% | RAM network inhibition [7] 1.79%

CCCC(=O)Nc1nc(-c2ccc3c(c2)OCCO3)cs1
inactive: growth inhibition [1] -12% | growth inhibition [2] -6.14% | viability increase [3] 2.44% | viability [4] 77.9% | viability [5] 83.3% | inhibition [6] 1.37% | RAM network inhibition [7] 0.85%

CCCn1c(C2CC(=O)N(c3cc(OC)ccc3OC)C2)nc2ccccc21 (stereo unspecified)
inactive: growth inhibition [1] -6.39% | growth inhibition [2] -14.7% | viability increase [3] -2.88% | viability [4] 98.4% | viability [5] 94.8% | inhibition [6] 1.6% | RAM network inhibition [7] 5%

CC1CCCN(c2nc3c(c(=O)[nH]c(=O)n3C)n2CCSc2ncccn2)C1 (stereo unspecified)
inactive: growth inhibition [1] -2.51% | growth inhibition [2] 2.04% | viability increase [3] -3.17% | viability [4] 97% | viability [5] 96.8% | inhibition [6] 1.14% | RAM network inhibition [7] 2.7%

COc1ccccc1C(=O)Nc1nnc(-c2ccc3c(c2)CCCC3)o1
inactive: growth inhibition [1] -10.5% | growth inhibition [2] 7.12% | viability increase [3] -0.59% | viability [4] 90.2% | viability [5] 85.1% | inhibition [6] 0.08% | RAM network inhibition [7] -0.58%

O=C(CCSc1ccccc1)NCCSc1ccccn1
inactive: growth inhibition [1] -12.8% | growth inhibition [2] -12% | viability increase [3] -2.49% | viability [4] 96.3% | viability [5] 94.6% | inhibition [6] 2.69% | RAM network inhibition [7] 0.53%

O=C(Nc1ncc(Br)s1)C(Cc1ccccc1)n1cccc1 (stereo unspecified)
inactive: growth inhibition [1] -17.7% | growth inhibition [2] -13.6% | viability increase [3] -6.2% | viability [4] 63.7% | viability [5] 58% | inhibition [6] 2.83% | RAM network inhibition [7] -0.21%

CCOC(=O)CCn1cc(F)c(=O)n(Cc2ccccc2)c1=O
inactive: growth inhibition [1] 3.69% | growth inhibition [2] 2.14% | viability increase [3] -0.3% | viability [4] 105% | viability [5] 96.1% | inhibition [6] 0.42% | RAM network inhibition [7] 1.43%

CCOC(=O)c1sc(NC(=O)c2ccc3ncsc3c2)nc1C
inactive: growth inhibition [1] -5.17% | growth inhibition [2] 0.14% | viability increase [3] -2.47% | viability [4] 84.2% | viability [5] 82.8% | inhibition [6] 2.75% | RAM network inhibition [7] 5.36%

Cc1c(C(=O)NCC2CCCO2)sc2nc(-c3ccccc3)cn12 (stereo unspecified)
inactive: growth inhibition [1] 7.17% | growth inhibition [2] 8.27% | viability increase [3] 0.89% | viability [4] 109% | viability [5] 95.1% | inhibition [6] 0.15% | RAM network inhibition [7] 1.08%

CCc1cc2c(=O)c(-c3nc4ccccc4[nH]3)coc2c(CN2CCCC(C)C2)c1O (stereo unspecified)
inactive: growth inhibition [1] -3.79% | growth inhibition [2] 12.3% | viability increase [3] -0.47% | viability [4] 103% | viability [5] 92.8% | inhibition [6] -0.17% | RAM network inhibition [7] 0.56%

Cc1cc(Nc2ccc(F)cc2C)n2ncnc2n1
inactive: growth inhibition [1] -3.29% | growth inhibition [2] -0.445% | viability increase [3] 0.05% | viability [4] 108% | viability [5] 101% | inhibition [6] 1.8% | RAM network inhibition [7] 5.54%

C=CCn1c(C)c(C(C)=O)c(SC)nc1=S
inactive: growth inhibition [1] -2.37% | growth inhibition [2] 17.1% | viability increase [3] -1.99% | viability [4] 101% | viability [5] 99.8% | inhibition [6] 0.34% | RAM network inhibition [7] 5.32%

Nn1c(SCc2nc3ccccc3[nH]2)nnc1-c1cccnc1
inactive: growth inhibition [1] 4.54% | growth inhibition [2] 14.9% | viability increase [3] -2.44% | viability [4] 90.2% | viability [5] 95.7% | inhibition [6] 1.13% | RAM network inhibition [7] 1.82%

O=C(NC1CCCCCC1)c1nnc(Cc2ccc(Cl)cc2)o1
inactive: growth inhibition [1] -12.1% | growth inhibition [2] 0.195% | viability increase [3] 2.9% | viability [4] 95.2% | viability [5] 94.5% | inhibition [6] 1.31% | RAM network inhibition [7] 2.19%

CCC(C)NC(=O)c1c(-c2cc(Cl)c(OC)c(Cl)c2)noc1C (stereo unspecified)
inactive: growth inhibition [1] -15% | growth inhibition [2] -11.9% | viability increase [3] 0.42% | viability [4] 96.7% | viability [5] 93% | inhibition [6] 0.895% | RAM network inhibition [7] 5.69%

O=C1c2ccccc2C(O)N1CCN1CCOCC1 (stereo unspecified)
inactive: growth inhibition [1] -0.105% | growth inhibition [2] -6.41% | viability increase [3] -1.24% | viability [4] 94.5% | viability [5] 101% | inhibition [6] 2.64% | RAM network inhibition [7] 1.95%

COc1ccc(CCN=C2SCC(=O)N2C)cc1OC
inactive: growth inhibition [1] 3.32% | growth inhibition [2] 1.86% | viability increase [3] -0.79% | viability [4] 102% | viability [5] 97% | inhibition [6] 2.14% | RAM network inhibition [7] 6.13%

CCOc1ccccc1C1C(C(=O)Nc2ccccc2OC)=C(C)Nc2nc(CCCO)nn21 (stereo unspecified)
inactive: growth inhibition [1] -20.1% | growth inhibition [2] -8.73% | viability increase [3] -3.55% | viability [4] 89.5% | viability [5] 88% | inhibition [6] 1.01% | RAM network inhibition [7] 4.4%
